The record followed here is ChEMBL document CHEMBL4325832, “Novel Benzazole Derivatives Endowed with Potent Antiheparanase Activity” (J Med Chem, 2018).

The source made the active and inactive calls. The calls are words filed in the database; no cut-off is given here. A value given as a limit tells only on which side of the number the result lay.

The subject of assay [1] is HT-1080. In words: Inhibition of cell invasion in human HT1080 cells at 1 uM after 24 hrs by SRB staining based matrigel invasion chamber assay relative to control. The class given is functional. To be noted: HT-1080, 24 h. In a few lines:
(§1)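 HT1080, U87MG and U2OS cells pretreated with compound in complete medium for 24 h, harvested, resuspended in serum-free medium and seeded at 2.5 × 10^4 cells/filter into Growth Factor Reduced Matrigel-coated Transwell upper chambers. Same concentration in both upper and lower chambers. After 24 h, invaded cells SRB-stained and counted under microscope at 40X-100X. Student's 2-tailed t test, P<0.05.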

The test system of assay [2] is U2OS. In words: Inhibition of cell invasion in human U2OS cells at 1 uM after 24 hrs by SRB staining based matrigel invasion chamber assay relative to control. The assay is classed as functional. Summed up:
as §1

In assay [3] the test system is U2OS. In words: Antiproliferative activity against human U2OS cells after 3 days by SRB assay.
Assay [4] deals with HT-1080. In words: Downregulation of HPSE1 mRNA expression in human HT1080 cells at 1 uM after 24 hrs by qPCR analysis. The class given is functional, cell-based. In a few lines: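 HT1080 cells treated 24 h with compound at 1 μM. Total RNA extracted and reverse-transcribed. HPSE-1 mRNA quantified by real-time qPCR using the ΔΔCt method, […]. Expressed as percent of untreated cells.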

Assay [5] relates to U-87 MG. In words: Antiproliferative activity against human U87MG cells after 3 days by SRB assay.
The test system of assay [6] is HT-1080. Description: Antiproliferative activity against human HT1080 cells after 3 days by SRB assay.
Assay [7] has as its system U-87 MG. In words: Inhibition of cell invasion in human U87MG cells at 1 uM after 24 hrs by SRB staining based matrigel invasion chamber assay relative to control. The class given is functional, U-87MG ATCC. Summed up: as §1
The next assay has as its target T1, Heparanase (Homo sapiens, UniProt Q9Y251).
T1 sequence (Q9Y251 whole entry): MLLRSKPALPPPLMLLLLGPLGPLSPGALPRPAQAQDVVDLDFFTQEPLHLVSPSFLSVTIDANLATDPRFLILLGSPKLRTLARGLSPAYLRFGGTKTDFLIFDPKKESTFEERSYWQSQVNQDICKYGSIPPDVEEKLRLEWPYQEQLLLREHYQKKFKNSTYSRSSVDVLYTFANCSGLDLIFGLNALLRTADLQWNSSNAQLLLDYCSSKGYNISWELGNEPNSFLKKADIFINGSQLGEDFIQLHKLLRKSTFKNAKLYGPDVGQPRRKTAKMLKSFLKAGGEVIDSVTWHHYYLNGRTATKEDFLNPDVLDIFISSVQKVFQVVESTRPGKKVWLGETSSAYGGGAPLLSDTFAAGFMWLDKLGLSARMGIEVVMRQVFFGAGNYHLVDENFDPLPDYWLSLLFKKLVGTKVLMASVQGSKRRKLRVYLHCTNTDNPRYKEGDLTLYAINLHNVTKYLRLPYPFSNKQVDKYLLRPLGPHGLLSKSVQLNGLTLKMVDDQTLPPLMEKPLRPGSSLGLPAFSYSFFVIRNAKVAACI
Description: Inhibition of recombinant HPSE GS3 (unknown origin) using fondaparinux as substrate incubated for 3 hrs in absence of light by WST1 based colorimetry.

Assay [8] has as its system U2OS. In words: Inhibition of cell invasion in human U2OS cells at 10 uM after 24 hrs by SRB staining based matrigel invasion chamber assay relative to control. To be noted: read-out: INH.
Assay [9] has as its system HT-1080. Description: Inhibition of cell invasion in human HT1080 cells at 10 uM after 24 hrs by SRB staining based matrigel invasion chamber assay relative to control. The assay is classed as functional. Summed up: as §1
Assay [10] has as its system U-87 MG. In words: Inhibition of cell invasion in human U87MG cells at 10 uM after 24 hrs by SRB staining based matrigel invasion chamber assay relative to control. The class given is functional. In a few lines: as §1
Assay [11] deals with U2OS. Particulars: Homo sapiens, 10 uM.
The test system of assay [12] is A204. In words: Anti-invasive activity against human A204 cells after 24 hrs by SRB staining based matrigel invasion chamber assay. The assay is classed as functional, cell-based. Summed up:
(§2)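 CME-1 or A204 cells pretreated with drug in complete medium for 24 h, then resuspended in serum-free medium and placed in upper chamber of Growth Factor Reduced Matrigel-coated Transwells (1.2 × 10^5 CME-1 or 1.8 × 10^5 A204 cells/filter). Same drug concentration in both upper and lower chambers, 24 h. Invaded cells SRB-stained and counted microscopically. DMSO final 0.5% (CME-1) or 0.25% (A204).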

Assay [13] relates to A204. Particulars: Homo sapiens, 1.5 uM.
Assay [14] relates to A204. In words: Antiproliferative activity against human A204 cells after 72 hrs by cell counting analysis. Particulars: A204, 72 h.
Assay [15] can be described thus: Antiproliferative activity against human CME1 cells after 72 hrs by cell counting analysis.
The subject of assay [16] is A204. In words: Antiproliferative activity against human A204 cells assessed as inhibition of cell proliferation at 3.1 uM after 24 hrs by cell counting analysis relative to control. The class given is functional. Set-up: scale not given: the % may be the effect or the level left. In a few lines: (§3)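 CME-1 or A204 cells in RPMI plus 10% FBS, exposed to drug in DMSO or solvent alone for 24 h. Proliferation assessed by cell counting and expressed as percent inhibition versus control. DMSO final 0.5% (CME-1) or 0.25% (A204).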

The species named for assay [17] is Homo sapiens. Description: Anti-invasive activity against human CME1 cells after 24 hrs by SRB staining based matrigel invasion chamber assay. The assay is classed as functional, cell-based. Summed up: as §2
Assay [18] is filed under the species Homo sapiens. To be noted: 1.5 uM.
A short description of assay [19]: Antiproliferative activity against human CME1 cells assessed as inhibition of cell proliferation at 3.1 uM after 24 hrs by cell counting analysis relative to control. The class given is functional. Set-up: scale not given: the % may be the effect or the level left. Summed up: as §3

As for `COc1ccc(C(=O)Nc2ccc(CNc3ccc(-c4nc5ccccc5[nH]4)cc3)cc2)cc1Br`, the inhibition at 1 µM in the assay with HT-1080 [1], in the assay with U2OS [2] and in the assay with U-87 MG [7] was 50 to 90% in each case. For the same compound, the IC50 in the assay on U2OS [3] (Homo sapiens, U2OS, 72 h) worked out at 2.1 µM; in the assay on U-87 MG [5] (Homo sapiens, U-87 MG, 72 h), 2.7 µM; in the assay on HT-1080 [6] (Homo sapiens, HT-1080, 72 h), 3.1 µM. Besides, the result in the assay on HT-1080 [4] was inactive.
As to `COc1ccc(C(=O)Nc2ccc(CNc3ccc(-c4nc5cc(CC(=O)NCC(=O)O)ccc5[nH]4)cc3F)cc2)cc1Br`, the IC50 is 0.64 µM on Heparanase, “Not Active” in the assay on U2OS [3] (u2os), “Not Active” with U-87 MG [5] (u-87mg atcc) and “Not Active” in the assay on HT-1080 [6] (ht-1080). In addition, in the assay on U2OS [8], the inhibition at 10 µM was under 50%. Besides, the inhibition result in the assay on HT-1080 [9] and in the assay on U-87 MG [10] (U-87MG ATCC) was “inactive” each time.
As for `COc1ccc(C(=O)Nc2ccc(CNc3ccc(-c4nc5cc(CC(=O)O)ccc5o4)cc3)cc2)cc1Br`, the IC50 on Heparanase was over 10 µM.
Turning to `COc1ccc(C(=O)Nc2ccc(CNc3ccc(-c4nc5cc(CC(=O)N[C@@H](CCC(=O)O)C(=O)O)ccc5o4)cc3F)cc2)cc1Br`, the inhibition entry with U2OS [11] is “inactive”. Further, the half-inhibitory concentration (IC50) entry with U2OS [3] (u2os), in the assay with U-87 MG [5] (u-87mg atcc) and in the assay with HT-1080 [6] (ht-1080) was “Not Active” each time. The inhibition at 10 µM lay in the range of 50 to 90% in the assay with HT-1080 [9] (HT-1080, 24 h) and 50 to 90% in the assay with U-87 MG [10].
On to `COc1ccc(C(=O)Nc2ccc(CNc3ccc(-c4nc5ccccc5[nH]4)cc3F)cc2)cc1Br`, for which the inhibition at 1 µM in the assay on HT-1080 [1], in the assay with U2OS [2] and with U-87 MG [7] was 50 to 90% throughout. The Activity entry with A204 [12] was “Dose-dependent effect”; in the assay on A204 [16], 5%; in the assay listed under Homo sapiens [17], “Dose-dependent effect”; in assay [19] it was 15%. Further, the IC50 came out at 1.7 µM in the assay with U2OS [3] (Homo sapiens, U2OS, 72 h); 2.8 µM with U-87 MG [5] (Homo sapiens, U-87 MG, 72 h); 3.4 µM in the assay on A204 [14]; 3.9 µM in assay [15]; 8.7 µM in the assay on HT-1080 [6] (Homo sapiens, HT-1080, 72 h). In addition, the outcome with HT-1080 [4] was Active. In addition, the inhibition entry in the assay with A204 [13] and in the assay listed under Homo sapiens [18] was “inactive” throughout.
In the case of `COc1ccc(C(=O)Nc2ccc(CNc3ccc(-c4nc5cc(CC(=O)O)ccc5[nH]4)cc3)cc2)cc1Br`, the half-maximal inhibitory concentration (IC50) on Heparanase was over 10 µM.
Same read-out and setting: the value for `COc1ccc(C(=O)Nc2ccc(CNc3ccc(-c4nc5cc(CC(=O)N[C@@H](CCCCN)C(=O)O)ccc5o4)cc3F)cc2)cc1Br` was over 10 µM.
For `COc1ccc(C(=O)Nc2ccc(CNc3ccc(-c4nc5cc(CC(=O)NCC(=O)O)ccc5o4)cc3F)cc2)cc1Br`, the IC50 result in the assay on U2OS [3] (u2os), with U-87 MG [5] (u-87mg atcc) and with HT-1080 [6] (ht-1080) was “Not Active” each time.
Turning to `COc1ccc(C(=O)Nc2ccc(CNc3ccc(-c4nc5cc(CC(=O)NCB(O)O)ccc5o4)cc3F)cc2)cc1Br`, the IC50 at Heparanase is over 10 µM.
